Source: ChEMBL document CHEMBL1134769, “Potent and selective nonpeptide inhibitors of caspases 3 and 7” (J Med Chem, 2001)

Columns and labels:
[1] = target: T1, Caspase-4 (Homo sapiens, UniProt P49662); experiment: Inhibitory activity against caspase-4; conditions: read-out: Ki app
T1 sequence (P49662 whole entry): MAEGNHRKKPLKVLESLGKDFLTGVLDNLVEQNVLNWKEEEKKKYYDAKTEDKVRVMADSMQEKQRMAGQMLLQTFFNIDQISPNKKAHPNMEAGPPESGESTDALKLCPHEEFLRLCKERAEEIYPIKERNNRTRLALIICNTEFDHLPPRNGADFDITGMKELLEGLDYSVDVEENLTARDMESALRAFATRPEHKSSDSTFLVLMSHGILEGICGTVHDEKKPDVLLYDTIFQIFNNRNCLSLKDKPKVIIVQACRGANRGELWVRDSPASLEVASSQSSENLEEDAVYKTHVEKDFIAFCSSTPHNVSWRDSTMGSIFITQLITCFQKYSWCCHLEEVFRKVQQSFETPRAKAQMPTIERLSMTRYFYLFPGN
Outline: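 Recombinant full-length human caspase 4, ~10 units/assay, in potassium acetate pH 5.8 with 1 mM EDTA, 10% sucrose, 0.1% CHAPS and 5 mM β-mercaptoethanol. Substrate 100 μM Ac-LEED-AMC. Read at 360/460 nm, 30 °C, 5% final DMSO. Single-dose screen (typically 5–50 μM), then IC50 curves for actives.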

[2] = target: T2, Caspase-3 (Homo sapiens, UniProt P42574); experiment: Inhibition of recombinant human caspase-3
T2 sequence (P42574 whole entry): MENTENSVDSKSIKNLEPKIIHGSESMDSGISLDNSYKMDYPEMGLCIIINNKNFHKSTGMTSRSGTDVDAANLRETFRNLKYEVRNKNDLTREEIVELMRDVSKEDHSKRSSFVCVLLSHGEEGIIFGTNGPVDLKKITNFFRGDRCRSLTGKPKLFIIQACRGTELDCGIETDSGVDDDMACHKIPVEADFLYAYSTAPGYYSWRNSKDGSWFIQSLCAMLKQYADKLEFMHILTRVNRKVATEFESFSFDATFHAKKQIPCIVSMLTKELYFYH

[3] = target: Caspase-8 (Homo sapiens, UniProt Q14790); experiment: Inhibitory activity against Caspase-8; conditions: read-out: Ki app
Sequence of Caspase-8 (Q14790 217-374 limits assumed): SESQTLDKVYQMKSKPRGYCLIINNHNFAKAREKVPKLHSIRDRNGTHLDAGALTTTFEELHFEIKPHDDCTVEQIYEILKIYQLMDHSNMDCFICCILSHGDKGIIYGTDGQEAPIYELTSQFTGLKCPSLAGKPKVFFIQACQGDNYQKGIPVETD
Sequence of Caspase-8 (Q14790 385-479 limits assumed): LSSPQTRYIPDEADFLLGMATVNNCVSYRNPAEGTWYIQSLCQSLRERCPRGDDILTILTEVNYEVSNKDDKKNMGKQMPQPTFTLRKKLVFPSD
Outline: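 Recombinant full-length human caspase 8, ~10 units/assay, in Na+MOPS pH 7.5 with 10% glycerol, 0.25 mM EDTA and 5 mM β-mercaptoethanol. Substrate 10 μM Ac-IETD-AMC. Fluorescence at 360/460 nm, 30 °C, 5% final DMSO. Compounds screened at a single dose (typically 5–50 μM), then full IC50 curves for actives.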

[4] = target: T3, Caspase-9 (Homo sapiens, UniProt P55211); experiment: Inhibitory activity against Caspase-9; conditions: read-out: Ki app
T3 sequence (P55211 whole entry): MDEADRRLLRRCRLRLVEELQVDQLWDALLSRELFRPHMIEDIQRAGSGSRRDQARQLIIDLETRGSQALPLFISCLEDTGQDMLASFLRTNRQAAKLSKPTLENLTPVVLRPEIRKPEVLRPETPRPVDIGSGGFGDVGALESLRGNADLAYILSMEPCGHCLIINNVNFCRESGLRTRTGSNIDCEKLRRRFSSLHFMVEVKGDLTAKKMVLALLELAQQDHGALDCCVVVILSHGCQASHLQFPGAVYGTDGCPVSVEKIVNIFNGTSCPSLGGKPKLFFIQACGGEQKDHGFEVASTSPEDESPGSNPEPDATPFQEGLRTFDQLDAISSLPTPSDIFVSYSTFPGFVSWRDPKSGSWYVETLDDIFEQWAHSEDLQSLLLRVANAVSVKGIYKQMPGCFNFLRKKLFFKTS

[5] = target: T2, Caspase-3; experiment: Inhibitory activity against caspase-3; conditions: read-out: Ki app
Outline: (§1)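 Recombinant full-length human caspase 3 or 7, ~10 units/assay (1 unit = 1 pmol AMC/min). Substrate 10 μM Ac-DEVD-AMC. AMC fluorescence at 360/460 nm, 30 °C, with 5% final DMSO. Single-dose screen (typically 5–50 μM), then IC50 curves; repeated IC50s had CVs typically <30%.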

[6] = target: T4, Caspase-2 (Homo sapiens, UniProt P42575); experiment: Inhibitory activity against caspase-2; conditions: read-out: Ki app
T4 sequence (P42575 whole entry): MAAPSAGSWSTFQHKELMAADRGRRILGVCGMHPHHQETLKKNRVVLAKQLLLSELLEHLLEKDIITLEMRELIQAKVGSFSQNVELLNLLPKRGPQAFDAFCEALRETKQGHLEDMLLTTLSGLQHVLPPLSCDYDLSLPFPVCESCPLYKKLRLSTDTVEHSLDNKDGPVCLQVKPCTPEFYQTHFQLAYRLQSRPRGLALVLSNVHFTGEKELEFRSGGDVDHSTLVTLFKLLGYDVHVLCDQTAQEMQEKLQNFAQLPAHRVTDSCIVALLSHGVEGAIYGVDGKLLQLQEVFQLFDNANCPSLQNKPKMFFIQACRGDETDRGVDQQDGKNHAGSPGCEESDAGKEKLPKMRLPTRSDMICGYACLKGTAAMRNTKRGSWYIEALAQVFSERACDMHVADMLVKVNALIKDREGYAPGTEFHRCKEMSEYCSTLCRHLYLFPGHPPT
Outline: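 Recombinant full-length human caspase 2 (~10 units/assay) in 50 mM sodium acetate pH 6.2 with 10% glycerol, 0.25 mM EDTA and 5 mM β-mercaptoethanol. Substrate 25 μM Ac-VDVAD-AMC. Fluorescence at 360/460 nm, 30 °C, final DMSO 5%. Compounds screened at a single dose (typically 5–50 μM), then full IC50 curves where activity was seen.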

[7] = target: T5, Caspase-7 (Homo sapiens, UniProt P55210); experiment: Inhibitory activity against Caspase-7; conditions: read-out: Ki app; outline: as §1
T5 sequence (P55210 whole entry): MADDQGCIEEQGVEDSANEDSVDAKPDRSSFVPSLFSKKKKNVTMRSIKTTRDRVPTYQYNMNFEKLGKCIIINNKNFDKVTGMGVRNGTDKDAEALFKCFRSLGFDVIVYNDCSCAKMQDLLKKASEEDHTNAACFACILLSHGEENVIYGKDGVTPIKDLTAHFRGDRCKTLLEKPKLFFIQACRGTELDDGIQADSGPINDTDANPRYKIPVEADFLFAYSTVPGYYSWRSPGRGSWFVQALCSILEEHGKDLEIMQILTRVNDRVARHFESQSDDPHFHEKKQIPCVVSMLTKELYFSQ

[8] = test system: Jurkat (Homo sapiens); experiment: In vitro inhibition of Jurkat cell apoptosis at 10 uM of compound
[9] = test system: Jurkat (Homo sapiens); experiment: In vitro inhibition of Jurkat cell apoptosis at 50 uM of compound
[10] = test system: C20/A4; experiment: In vitro inhibition of Chondrocyte cell line C20/A4 apoptosis at 25 uM of compound; type: functional, Homo sapiens
Outline: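 Immortalized human chondrocyte line C20/A4 seeded at 20 000 cells/well overnight, then exposed 24 h to 4 μg/mL camptothecin with or without compound. Floating and adherent cells combined and lysed 30 min at 4 °C, then clarified at 14000g. Mono- and oligonucleosome DNA fragments measured by cell death ELISA; result expressed as % inhibition of apoptosis.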

| Compound | Ki [1] [µM] | IC50 [2] [nM] | Ki [3] [µM] | Ki [4] [nM] | Ki [5] [nM] | Ki [6] [µM] | Ki [7] [nM] | Inhibition [8] [%] | Inhibition [9] [%] | Inhibition [10] [%] |
| --- | --- | --- | --- | --- | --- | --- | --- | --- | --- | --- |
| COC[C@@H]1CCCN1S(=O)(=O)c1ccc2c(c1)C(=O)C(=O)N2 | > 25 | 120 | > 25 | 1100 | 60 | > 25 | 170 | 22 | 54 |  |
| CN(CC1CCCN1S(=O)(=O)c1ccc2c(c1)C(=O)C(=O)N2)c1ccccc1 (stereo unspecified) | > 50 | 5500 | > 50 | > 50000 | 12000 | 11 | 10000 |  |  |  |
| O=C1C(=O)N(Cc2ccccc2)c2ccc(S(=O)(=O)N3CCC[C@H]3COc3ccccc3)cc21 | > 5 | 2.5 | > 5 | 120 | 1.2 | 4 | 6 | 27 | 47 | 84 |
| O=C1Nc2ccc(S(=O)(=O)N3CCC[C@H]3COc3ccccc3)cc2C1=O | 33 | 44 | 49 | 1200 | 15 | 4.9 | 47 | 51 | 82 | 83 |
| O=C1Nc2ccc(S(=O)(=O)N3CCC[C@H]3CNc3ccccc3)cc2C1=O | 30 | 31 | 80 | 850 | 19 | 6.5 | 47 | 8 | 61 | 96 |
